Legend:
[1] = Cytotoxicity against human U87 cells after 72 hrs by MTT assay; type: functional, U-87MG ATCC; conditions: U-87 MG
Procedure, shortened: (§1)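 Cells seeded at 5×10^3 per well in DMEM with 10% FBS, preincubated 4 h, then exposed to serial dilutions for 72 h. MTT at 1 mg/mL added for 4 h at 37 °C, formazan dissolved in DMSO, absorbance read at 570 nm. Triplicate assays; GI50 from non-linear regression of sigmoidal dose-response curves.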

DLD-1 = assay: Cytotoxicity against human DLD1 cells after 72 hrs by MTT assay; type: functional; conditions: DLD-1, 72 h; procedure, shortened: as §1
[2] = Cytotoxicity against human A172 cells after 72 hrs by MTT assay; type: functional; conditions: A 172, 72 h; procedure, shortened: as §1
SiHa = assay: Cytotoxicity against human SiHa cells after 72 hrs by MTT assay; type: functional; procedure, shortened: as §1
HeLa = assay: Cytotoxicity against human HeLa cells after 72 hrs by MTT assay; type: functional; procedure, shortened: as §1
B16 = assay: Cytotoxicity against mouse B16 cells after 72 hrs by MTT assay; type: functional; conditions: B16, 72 h; procedure, shortened: as §1

Compound	GI50 [1] [nM]	GI50 (DLD-1) [nM]	GI50 [2] [nM]	GI50 (SiHa) [nM]	GI50 (HeLa) [nM]	GI50 (B16) [nM]
C[C@@H]1[C@@H](n2cc(-c3cc(F)cc(F)c3)nn2)O[C@@H]2O[C@]3(C)CC[C@H]4[C@H](C)CC[C@@H]1[C@@]24OO3	450	1280	540	460	240	700
Cc1ccc(-c2cn([C@@H]3O[C@@H]4O[C@]5(C)CC[C@H]6[C@H](C)CC[C@@H]([C@H]3C)[C@@]46OO5)nn2)cc1	280	400	90	120	110	120
C[C@H]1[C@H](n2nncc2-c2cc(F)cc(F)c2)O[C@@H]2O[C@]3(C)CC[C@H]4[C@H](C)CC[C@@H]1[C@@]24OO3	170	170	100	70	80	100
C[C@H]1[C@H](n2nncc2-c2ccccc2)O[C@@H]2O[C@]3(C)CC[C@H]4[C@H](C)CC[C@@H]1[C@@]24OO3	200	600	150	140	40	220
Cc1ccc(-c2cnnn2[C@@H]2O[C@@H]3O[C@]4(C)CC[C@H]5[C@H](C)CC[C@@H]([C@H]2C)[C@@]35OO4)cc1	110	290	100	190	40	110
C[C@H]1[C@H](n2nncc2-c2cccc(Cl)c2)O[C@@H]2O[C@]3(C)CC[C@H]4[C@H](C)CC[C@@H]1[C@@]24OO3	100	40	130	160	60	100
CCCCCc1ccc(-c2cn([C@@H]3O[C@@H]4O[C@]5(C)CC[C@H]6[C@H](C)CC[C@@H]([C@H]3C)[C@@]46OO5)nn2)cc1	70	140	70	80	90	70
C[C@H]1[C@H](n2cc(-c3ccc(F)cc3)nn2)O[C@@H]2O[C@]3(C)CC[C@H]4[C@H](C)CC[C@@H]1[C@@]24OO3	160	480	130	140	50	110
C[C@@H]1[C@@H](n2cc(-c3ccccc3)nn2)O[C@@H]2O[C@]3(C)CC[C@H]4[C@H](C)CC[C@@H]1[C@@]24OO3	150	280	110	140	30	200
C[C@H]1[C@H](n2nncc2-c2ccccc2C(F)(F)F)O[C@@H]2O[C@]3(C)CC[C@H]4[C@H](C)CC[C@@H]1[C@@]24OO3	80	170	80	80	70	80
C[C@@H]1[C@@H](n2cc(-c3ccc(F)cc3)nn2)O[C@@H]2O[C@]3(C)CC[C@H]4[C@H](C)CC[C@@H]1[C@@]24OO3	630	2150	560	960	410	840
C[C@H]1[C@H](n2cc(-c3cc(F)cc(F)c3)nn2)O[C@@H]2O[C@]3(C)CC[C@H]4[C@H](C)CC[C@@H]1[C@@]24OO3	130	300	140	120	50	130
C[C@@H]1[C@@H](n2cc(-c3ccccc3C(F)(F)F)nn2)O[C@@H]2O[C@]3(C)CC[C@H]4[C@H](C)CC[C@@H]1[C@@]24OO3	530	1070	400	620	350	480
CC(=O)O[C@H]1C(=O)[C@@]2(C)[C@H]([C@H](OC(=O)c3ccccc3)[C@]3(O)C[C@H](OC(=O)[C@H](O)[C@@H](NC(=O)c4ccccc4)c4ccccc4)C(C)=C1C3(C)C)[C@]1(OC(C)=O)CO[C@@H]1C[C@@H]2O [PACLITAXEL]	20	10	10	30	20	10
C[C@@H]1[C@@H](n2cc(-c3cccc(Cl)c3)nn2)O[C@@H]2O[C@]3(C)CC[C@H]4[C@H](C)CC[C@@H]1[C@@]24OO3	350	1170	330	410	210	280
COc1ccc(-c2cn([C@@H]3O[C@@H]4O[C@]5(C)CC[C@H]6[C@H](C)CC[C@@H]([C@H]3C)[C@@]46OO5)nn2)cc1	390	490	300	360	130	130
CCCCCc1ccc(-c2cnnn2[C@@H]2O[C@@H]3O[C@]4(C)CC[C@H]5[C@H](C)CC[C@@H]([C@H]2C)[C@@]35OO4)cc1	90	220		100	40	80
C[C@H]1[C@H](n2cc(-c3ccccc3)nn2)O[C@@H]2O[C@]3(C)CC[C@H]4[C@H](C)CC[C@@H]1[C@@]24OO3	500	930	570	730	580	780
COc1ccc(-c2cn([C@H]3O[C@@H]4O[C@]5(C)CC[C@H]6[C@H](C)CC[C@@H]([C@@H]3C)[C@@]46OO5)nn2)cc1	70	220	70	70	100	100
Cc1ccc(-c2cn([C@H]3O[C@@H]4O[C@]5(C)CC[C@H]6[C@H](C)CC[C@@H]([C@@H]3C)[C@@]46OO5)nn2)cc1	1340	160	1740	1580	730	700
C[C@H]1[C@H](n2nncc2-c2ccc(F)cc2)O[C@@H]2O[C@]3(C)CC[C@H]4[C@H](C)CC[C@@H]1[C@@]24OO3	90	310	80	80	60	770
C[C@H]1[C@H](n2cc(-c3cccc(Cl)c3)nn2)O[C@@H]2O[C@]3(C)CC[C@H]4[C@H](C)CC[C@@H]1[C@@]24OO3	250	290	310	240	90	210
CCCCCc1ccc(-c2cn([C@H]3O[C@@H]4O[C@]5(C)CC[C@H]6[C@H](C)CC[C@@H]([C@@H]3C)[C@@]46OO5)nn2)cc1	270	840	260	440	240	340
COc1ccc(-c2cnnn2[C@@H]2O[C@@H]3O[C@]4(C)CC[C@H]5[C@H](C)CC[C@@H]([C@H]2C)[C@@]35OO4)cc1	230	880	210	240	90	290
C[C@H]1[C@H](n2cc(-c3ccccc3C(F)(F)F)nn2)O[C@@H]2O[C@]3(C)CC[C@H]4[C@H](C)CC[C@@H]1[C@@]24OO3	290	2380	290	320	190	340

Reference: ChEMBL document CHEMBL1177810, “Acid-catalyzed synthesis of 10-substituted triazolyl artemisinins and their growth inhibitory activity against various cancer cells” (2010)
